An excerpt weighted towards active compounds, which were near 1.4% of everything screened.
A3G deaminase: APOBEC3G (human) deaminase inhibition | recombinant A3G, ssDNA deamination FAM/TAMRA fluorescence | hit rate 0.28% among 330,000 | inhibition, % at 20 µM | Q9HC16;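 active means inhibition of at least 40% at 20 µM, with no more than 30% in the related APOBEC3A deaminase screen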;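 further: plate controls were DMSO wells with A3G for no effect and wells lacking A3G enzyme for full effect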
CCR6 antag: antagonists of human CCR6 receptor; CHO-K1 CCR6 PathHunter beta-arrestin, luminescence, CCL20-stimulated; hit rate 0.49% among 340,000; P51684; AID 493098; inhibition, % at 20 µM;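 active means compounds whose inhibition of the agonist-driven luminescence signal at 20 µM reaches about 50%, limit read from the data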;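 further: cells stimulated with CCL20 at 14 nM final; plate controls were DMSO with CCL20 for no effect and DMSO without agonist for full effect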
APJ antagonist: APJ receptor antagonism; hit rate 0.32% among 330,000; CHO-K1 APJ beta-arrestin complementation, luminescence; inhibition, % at 20 µM; P35414;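 active means inhibition above about 40% at 20 µM, limit read from the data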;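 further: cells challenged with 10 nM apelin-13 agonist together with compound; plate controls were apelin-13 plus DMSO wells for no effect and DMSO wells lacking apelin-13 for full effect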
Target sequence (P35414 whole entry, looked up): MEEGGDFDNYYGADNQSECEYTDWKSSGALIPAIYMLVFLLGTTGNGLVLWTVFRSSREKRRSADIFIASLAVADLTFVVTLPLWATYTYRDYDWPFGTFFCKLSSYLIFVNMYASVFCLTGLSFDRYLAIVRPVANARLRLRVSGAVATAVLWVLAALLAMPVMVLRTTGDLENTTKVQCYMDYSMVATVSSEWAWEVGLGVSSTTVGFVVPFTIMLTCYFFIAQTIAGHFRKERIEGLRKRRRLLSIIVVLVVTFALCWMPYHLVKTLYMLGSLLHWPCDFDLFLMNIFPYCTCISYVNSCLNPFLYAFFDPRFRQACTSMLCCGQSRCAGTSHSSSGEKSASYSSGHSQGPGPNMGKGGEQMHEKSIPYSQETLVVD
APOBEC3A inh: human APOBEC3A DNA deaminase inhibition. hit rate 0.41% among 330,000. AID 493011. inhibition, % at 20 µM. recombinant A3A, FAM/TAMRA ssDNA deamination fluorescence;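 active means at least 40% inhibition at 20 µM here, with at most 30% in a related deaminase screen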;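 further: plate controls were A3A with DMSO for no effect and wells lacking A3A enzyme for full effect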
APJ agonist: activates the human apelin receptor APJ; activation, % at 20 µM; P35414; hit rate 0.11% among 330,000; CHO-K1 APJ PathHunter beta-arrestin, luminescence; 0% DMSO wells, 100% apelin;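 active means activation more than six SD over the plate average, tested at 20 µM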;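 further: 0% = DMSO alone and 100% = apelin-13 at 10 nM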
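Assay system: engineered CHO-K1 APJ arrestin reporter cells; Amount: 1000 CHO-K1 reporter cells seeded per well; Dosing: one dose, 20 µM compound, 1% DMSO; Times: compound stimulation 90 min at 25 °C, detection 60 min; Measured by: luminescent beta-gal fragment complementation, chemiluminescent substrate; Read-out: APJ–arrestin association signal; Controls: DMSO vs Apelin-13 10 nM.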
CXCR6 block: CXCR6 (human) receptor inhibition | O00574 | CHO-K1 PathHunter CXCR6 beta-arrestin, luminescence | inhibition, % at 20 µM | hit rate 0.36% among 360,000; in the data active means inhibition above about 34%, passing the limit was not always enough;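 further: antagonist mode with CXCL16 agonist at 10 nM final; 0% = 10 nM CXCL16 with DMSO and 100% = unstimulated wells without agonist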
Starred values were filed as active, the others as inactive; . = no result shown.

SMILES	A3G deaminase	CCR6 antag	APJ antagonist	APOBEC3A inh	APJ agonist	CXCR6 block
CCn1c(C(=O)O)c(CC(=O)Nc2cccc(C(F)(F)F)c2)c2ccccc21	-7	-3	0	-2	2	-3
Oc1ccc(/C=N/Nc2ccnc3cc(Cl)ccc23)c(O)c1O	18	39	-54	10	7	2
CCOc1ccccc1NC(=O)C1(S(=O)(=O)c2ccc(Cl)cc2)CC1	-4	17	4	-3	-1	3
Nc1c(Cl)ncnc1N/N=C/c1ccccn1	.	50*	.	.	.	.
COCc1cc(=O)[nH]c(=S)[nH]1	-4	5	11	-3	1	-2
CC1(C(=O)O)CCCN1C(=O)c1cccc2ccccc12 (stereo unspecified)	.	.	.	.	.	0
O=C(/C=C/c1ccc(O)c(O)c1)c1ccccc1O	4	52*	43*	-5	-4	22
C=CC(=O)Nc1cccc(N(C)c2ccnc(Nc3ccc(N4CCN(C)CC4)cc3)n2)c1	.	13	.	.	.	-2
O=C(COC(=O)c1cccc(S(=O)(=O)N2CCCC2)c1)Nc1ccc(Cl)cc1	.	.	.	.	.	6
COC(=O)c1cc(F)c(-n2cncn2)c(F)c1	-2	-11	-4	0	-5	0
C=C1CC(Cn2cc(Br)c(=O)[nH]c2=O)(c2ccc(-c3ccccc3)cc2)OC1=O (stereo unspecified)	.	.	.	.	.	43*
Clc1ncnc2scc(-c3ccc(Br)cc3)c12	-3	8	-14	0	-2	8
O=C(O)c1ccccc1NS(=O)(=O)c1ccc(N/N=C/c2ccc(O)c(O)c2)c([N+](=O)[O-])c1	.	50*	.	.	.	22
Cc1nn(-c2ccccc2)c2c1C(c1ccncc1)C(C#N)=C(N)O2 (stereo unspecified)	-7	-1	-14	-1	1	5
Nc1c(O)ccc2c1C(=O)c1ccccc1C2=O	.	50*	.	.	.	.
O=[N+]([O-])c1ccc(N/N=C/c2ccc[nH]2)cc1	.	55*	.	.	.	10
Cc1ccc(S(=O)(=O)/N=C2\C=C(Nc3ccc(O)cc3)C(=O)c3ccccc32)cc1	-5	63*	26	-1	-3	30
COC(=O)C1=C(C(=O)OC)SC(=C2C(=S)C(C)(C)N(C(=O)C3CC3)c3ccccc32)S1	5	52*	38	5	-12	34
COc1ccc(NS(=O)(=O)c2cc([N+](=O)[O-])ccc2NN=Cc2ccccc2OCC(=O)O)cc1	-1	38	36	2	-7	30
Cc1cccc2c(N=Nc3ccc(S(=O)(=O)Nc4cccc(Cl)c4)cc3[N+](=O)[O-])c(O)[nH]c12	0	58*	14	2	-3	19
CCOC(=O)c1csc(Nc2nc3ccc(F)cc3s2)n1	-6	27	42*	-2	-14	17
Oc1c(Cl)cc(Cl)cc1/C=N/Nc1ncc(Br)cn1	-5	74*	7	-1	-3	62*
Cc1[nH]c2ccccc2c1/C=N/Nc1ccc([N+](=O)[O-])cc1S(=O)(=O)Nc1ccc(Cl)cc1	-1	57*	-12	-3	0	42*
CCOc1c(OC(C)=O)ccc(/C=C/c2ccc3cccc(OC(C)=O)c3n2)c1[N+](=O)[O-]	6	10	-13	2	-3	-1
CCOC(=O)c1c(NC(=O)c2ccccc2N(C)S(=O)(=O)c2ccccc2)sc2c1CCCC2	2	12	-4	1	-3	8
O=C(CSc1nc(-c2ccco2)cc(C(F)(F)F)n1)NCCCn1ccnc1	-5	-5	-6	-3	-2	48*
CCN1C(=O)/C(=C/C=C2\C=CN(CC)c3ccccc32)SC1=S	.	53*	.	.	.	34
CCCC(=O)N(C1CC(C)C(C#N)(C#N)C1(C#N)C#N)N(C)C (stereo unspecified)	-8	94*	32	-4	-5	81*
CC1=NN(c2ccccc2)C(=O)/C1=C/C=C/c1ccc(N(C)C)cc1	.	89*	.	.	.	71*

Source: PubChem BioAssay
